In ChEMBL document CHEMBL1126752, “Synthesis and biological activity of cis-(3aR)-(-)-2,3,3a,4,5,9b-hexahydro- 3-propyl-1H-benz[e]indole-9-carboxamide: a potent and selective 5-HT1A receptor agonist with good oral availability” (J Med Chem, 1993):
Blank lines part the entries; values can stand above or below the molecule they belong to. Activity calls are given as the source filed them. The rule behind the calls is not given here.

Tests used:
Rattus norvegicus [1] = test: In vivo motor activity at 50 umol/kg (sc) in male rats expressed as accumulated counts/30 min; assay type: functional
Mus musculus [2] = test: Swimming activity of the treated mice/control mice at 39 umol/kg, sc; assay type: functional
Mus musculus [3] = test: Swimming activity of the treated mice/control mice at 12 umol/kg, sc; assay type: functional
[4] = molecular target: T1, 5-hydroxytryptamine receptor 1A (Homo sapiens, UniProt P08908); test: Binding affinity against [3H]8-OH-DPAT-labeled 5-hydroxytryptamine 1A receptor sites in cloned CHO cells; assay type: cell-based
T1 sequence (P08908 whole entry): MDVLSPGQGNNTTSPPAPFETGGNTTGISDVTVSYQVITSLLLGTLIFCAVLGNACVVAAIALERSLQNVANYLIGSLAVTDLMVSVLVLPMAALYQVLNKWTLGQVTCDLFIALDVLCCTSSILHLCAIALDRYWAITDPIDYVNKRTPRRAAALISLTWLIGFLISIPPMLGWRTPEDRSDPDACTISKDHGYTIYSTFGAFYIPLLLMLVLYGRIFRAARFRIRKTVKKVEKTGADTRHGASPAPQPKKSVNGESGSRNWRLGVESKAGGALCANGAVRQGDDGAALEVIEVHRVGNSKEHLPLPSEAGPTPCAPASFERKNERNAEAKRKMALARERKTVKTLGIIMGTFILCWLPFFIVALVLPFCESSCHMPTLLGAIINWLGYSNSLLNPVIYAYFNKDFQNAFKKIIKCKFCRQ
Outline: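 Competition binding against [3H]-8-OH-DPAT (85 Ci/mmol, 1.2 nM) using 11 dilutions of test compound. Receptor was cloned mammalian 5-HT1A expressed in CHO-K1 cells. IC50 from a one-site nonlinear least-squares fit, converted to Ki by Cheng-Prusoff. Ki reported ±SEM.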

Rattus norvegicus [5] = test: DOPA accumulation in limbic system of reserpinized rats following subcutaneous administration at highest dose tested (50 umol/kg); Inactive; assay type: functional, organism-based
Rattus norvegicus [6] = test: 5-HTP accumulation in hemispheres of reserpinized rats following subcutaneous administration at highest dose tested (50 umol/kg); Inactive; assay type: functional, organism-based
Rattus norvegicus [7] = test: 5-HTP accumulation in corpus striatum of reserpinized rats following subcutaneous administration at highest dose tested (50 umol/kg); Inactive; assay type: functional, organism-based
Rattus norvegicus [8] = test: DOPA accumulation in corpus striatum of reserpinized rats following subcutaneous administration at highest dose tested (50 umol/kg); Inactive; assay type: functional, organism-based
Rattus norvegicus [9] = test: DOPA accumulation in hemispheres of reserpinized rats following subcutaneous administration at highest dose tested (50 umol/kg); Inactive; assay type: functional, organism-based
Rattus norvegicus [10] = species on record: Rattus norvegicus; test: Compound was tested for gross behavioral response in rats; no change; assay type: functional, organism-based
Rattus norvegicus [11] = test: 5-HTP accumulation in limbic system of reserpinized rats following subcutaneous administration at highest dose tested (50 umol/kg); Inactive; assay type: functional, organism-based
Rattus norvegicus [12] = test: 5-HTP accumulation in corpus striatum of reserpinized rats following subcutaneous administration.; assay type: functional; details: sc
Rattus norvegicus [13] = test: 5-HTP accumulation in hemispheres of reserpinized rats following peroral administration; assay type: functional; details: po
Rattus norvegicus [14] = test: 5-HTP accumulation in corpus striatum of reserpinized rats following peroral administration; assay type: functional; details: po
Mus musculus [15] = test: Swimming activity of the treated mice/control mice at 1.2 umol/kg, sc; assay type: functional
Felis catus [16] = test: Percent arterial blood pressure at sympathetic nerve discharge in anesthetized cat; assay type: functional
Outline: (§1)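 Adult cats (2.5-4.0 kg) anesthetized with ketamine 11 mg/kg im then chloralose 80 mg/kg iv. Animals paralyzed with gallamine, ventilated, and kept at 37-38 °C. Blood pressure recorded via femoral artery. Sympathetic activity quantified by cumulative integration. Increasing doses given iv cumulatively at 20-min intervals.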

Rattus norvegicus [17] = test: 5-HTP accumulation in limbic system of reserpinized rats following peroral administration; assay type: functional; details: po
Felis catus [18] = test: Inhibition of sympathetic nerve discharge (SND) in anesthetized cat; assay type: functional; outline: as §1
[19] = Half-life time in rats; assay type: ADME, organism-based; details: rat, in vivo
Outline: (§2)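 Male Sprague-Dawley rats (300 g) sampled from arterial catheters 24 h after surgery over 10-24 h. Dosing was 5 µmol/kg iv and 40 µmol/kg po, with oral rats fasted 18 h. Parent drug in blood measured by GC/MS after pH 11 dichloromethane extraction with internal standard, samples run in duplicate. Availability from po/iv AUC ratio (n = 4).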

Mus musculus [20] = test: Swimming activity of the treated mice/control mice at 3.9 umol/kg, sc (p < 0.001); assay type: functional
Rattus norvegicus [21] = species on record: Rattus norvegicus; test: Inhibition of 5-HT1A cell firing in rats; assay type: functional
Outline: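 Male Sprague-Dawley rats (280-330 g) under chloral hydrate anesthesia (400 mg/kg ip), drug given iv via femoral vein in distilled water. Dorsal raphe serotonergic neurons recorded extracellularly and confirmed histologically by dye deposit. Firing rate followed by integrated ratemeter.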

Mus musculus [22] = test: Swimming activity of the treated mice/control mice at 12 umol/kg, sc (p < 0.001); assay type: functional
Felis catus [23] = test: Maximum decrease in blood pressure observed following 1 mg/kg dose in anesthetized cat; assay type: functional; parameters: unit not given here; outline: as §1
Rattus norvegicus [24] = test: In vivo motor activity at 12.5 umol/kg (po) in male rats expressed as accumulated counts/30 min (p < 0.001); assay type: functional
Rattus norvegicus [25] = test: 5-HTP accumulation in hemispheres of reserpinized rats following subcutaneous administration.; assay type: functional; details: sc
Rattus norvegicus [26] = test: In vivo motor activity at 12.5 umol/kg (sc) in male rats expressed as accumulated counts/30 min (p < 0.001); assay type: functional
Mus musculus [27] = test: Effect on hypothermia in mice following peroral administration; details: po
Mus musculus [28] = test: Effect on hypothermia in mice following subcutaneous administration; details: sc
Felis catus [29] = test: Maximum decrease in sympathetic nerve discharge in anesthetized cat.; assay type: functional; outline: as §1
Rattus norvegicus [30] = test: 5-HTP accumulation in limbic system of reserpinized rats following subcutaneous administration; assay type: functional; details: sc
Rattus norvegicus [31] = test: DOPA accumulation in corpus striatum of reserpinized rats following peroral administration at highest dose tested (50 umol/kg); Inactive; assay type: functional, organism-based
Rattus norvegicus [32] = test: DOPA accumulation in hemispheres of reserpinized rats following peroral administration at highest dose tested (50 umol/kg); Inactive; assay type: functional, organism-based
Rattus norvegicus [33] = test: DOPA accumulation in limbic system of reserpinized rats following peroral administration at highest dose tested (50 umol/kg); Inactive; assay type: functional, organism-based
Rattus norvegicus [34] = species on record: Rattus norvegicus; test: Compound was tested for gross behavioral response in rats; full-blown 5-HT syndrome; assay type: functional, organism-based
Rattus norvegicus [35] = test: Oral availability obtained from blood plasma levels of the parent compound following 5 umol /kg intravenous and 40 umol /kg peroral administration; assay type: functional, organism-based; outline: as §2
Mus musculus [36] = test: Swimming activity of the treated mice/control mice at 39 umol/kg, sc (p < 0.05); assay type: functional
Rattus norvegicus [37] = species on record: Rattus norvegicus; test: Compound was tested for gross behavioral response in rats; partial 5-HT syndrome; assay type: functional, organism-based

- Ki [4]: > 1440 nM
SMILES: CCCN1CCC2c3c(cccc3C(N)=O)CC[C@@H]21 (single isomer, unassigned; (+)-3b) [listing 1 of 2 here]
- Accumulated counts/30 min (Rattus norvegicus [1]): 9
- Swimming activity (Mus musculus [2]): 1.1
- Swimming activity (Mus musculus [3]): 1.2

- half-life [19]: 2 h
- Ki [4]: 1.9 nM
SMILES: CCCN1CC[C@H]2c3c(cccc3C(N)=O)CC[C@H]21 (stereo in doubt; (-)-3a) [listing 1 of 2 here]
- ED50 (Rattus norvegicus [12]): 0.07 µmol/kg
- ED50 (Rattus norvegicus [13]): 0.28 µmol/kg
- ED50 (Rattus norvegicus [14]): < 0.2 µmol/kg
- Swimming activity (Mus musculus [15]): 1.5
- BP (Felis catus [16]): 83%
- ED50 (Rattus norvegicus [17]): 0.23 µmol/kg
- ED50 (Felis catus [18]): 0.049 µmol/kg
- Swimming activity (Mus musculus [20]): 4.7
- ED50 (Rattus norvegicus [21]): 0.023 µmol/kg
- Swimming activity (Mus musculus [22]): 7.1
- Max decrease (Felis catus [23]): 52
- Accumulated counts/30 min (Rattus norvegicus [24]): 173
- ED50 (Rattus norvegicus [25]): 0.32 µmol/kg
- Accumulated counts/30 min (Rattus norvegicus [26]): 249
- ED50 (Mus musculus [27]): 2.8 µmol/kg
- Swimming activity (Mus musculus [2]): 1.1
- ED50 (Mus musculus [28]): 0.4 µmol/kg
- Max decrease (Felis catus [29]): 0
- ED50 (Rattus norvegicus [30]): 0.28 µmol/kg

- Ki [4]: 28 nM
SMILES: CCCN1CC[C@H]2c3c(cccc3C(N)=O)CC[C@H]21 (stereo in doubt; (-)-3b) [listing 1 of 2 here]
- Swimming activity (Mus musculus [36]): 1.7
- Swimming activity (Mus musculus [3]): 0.7

Continued, molecule first:

SMILES: CCCN1CCC2c3c(cccc3C(N)=O)CC[C@@H]21 (single isomer, unassigned; (+)-3b) [listing 2 of 2 here]
- ED50 (Rattus norvegicus [5]): inactive
- ED50 (Rattus norvegicus [6]): inactive
- ED50 (Rattus norvegicus [7]): inactive
- ED50 (Rattus norvegicus [8]): inactive
- ED50 (Rattus norvegicus [9]): inactive
- Response (Rattus norvegicus [10]): inactive
- ED50 (Rattus norvegicus [11]): inactive

SMILES: CCCN1CC[C@H]2c3c(cccc3C(N)=O)CC[C@H]21 (stereo in doubt; (-)-3a) [listing 2 of 2 here]
- NA (Rattus norvegicus [5]): inactive
- NA (Rattus norvegicus [31]): inactive
- NA (Rattus norvegicus [32]): inactive
- NA (Rattus norvegicus [8]): inactive
- NA (Rattus norvegicus [9]): inactive
- NA (Rattus norvegicus [33]): inactive
- Response (Rattus norvegicus [34]): Active
- bioavailability (Rattus norvegicus [35]): 46%

SMILES: CCCN1CC[C@H]2c3c(cccc3C(N)=O)CC[C@H]21 (stereo in doubt; (-)-3b) [listing 2 of 2 here]
- ED50 (Rattus norvegicus [5]): inactive
- ED50 (Rattus norvegicus [8]): inactive
- ED50 (Rattus norvegicus [9]): inactive
- Response (Rattus norvegicus [37]): Partially active
